Laboratory results as given in ChEMBL document CHEMBL1142233, “Treatment of diabetes and atherosclerosis by inhibiting fatty-acid-binding protein aP2” (2007).
Activity calls are given as the source filed them. The calls are words filed in the database; no cut-off is given here.

Experiments:
Mus musculus [1] = test: Inhibition of aP2 in 5-week old apoE-/- C57BL/6J mouse fed on western diet and administered with 15 mg/kg/day, po drug at 12 week in late intervention study assessed as reduction of atherosclerotic lesion in en face aorta relative to control; format: functional; parameters: scale not given: the % may be the effect or the level left
How it was run: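 Male Apoe⁻/⁻ C57BL/6J mice were fed a western diet (21% fat, 0.21% cholesterol) from 4–5 weeks of age. They were gavaged for 6 weeks with 15 mg kg⁻¹ d⁻¹ in vehicle (10% 1-methyl-2-pyrrolidone, 5% cremophor EL with ethanol, in water), starting at 5 weeks (early) or 12 weeks (late). Perfusion-fixed, pinned-out aortas were stained with Sudan IV and lesion area was quantified.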

Mus musculus [2] = test: Effect on body weight in 5-week old apoE-/- C57BL/6J mouse fed on western diet and 15 mg/kg/day, po drug simultaneously in 5-11 week early intervention study; format: functional
Mus musculus [3] = test: Effect on glucose level in 5-week old apoE -/- C57BL/6J mouse fed on western diet and 15 mg/kg/day, po drug simultaneously in 5-11 week early intervention study; format: functional
How it was run: (§1)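 Male Apoe−/− mice on western diet (21% fat, 0.21% cholesterol) from 4–5 weeks of age. Oral gavage for 6 weeks from age 5 or 12 weeks; vehicle 10% 1-methyl-2-pyrrolidone, 5% cremophor EL with ethanol in water. Blood taken after 6 h fast before and after treatment. Glucose by meter; insulin by ELISA; lipids and glycerol colorimetric.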

Mus musculus [4] = test: Effect on cholesterol level in 5-week old apoE -/- C57BL/6J mouse fed on western diet and 15 mg/kg/day, po drug simultaneously in 5-11 week early intervention study; format: functional; how it was run: as §1
Mus musculus [5] = test: Increase in insulin-stimulated AKT serine 473 phosphorylation in ob/ob mouse adipose tissue at 40 mg/kg/day, po relative to control; format: functional, organism-based
How it was run: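 Male ob/ob mice were dosed by oral gavage at 40 mg kg⁻¹ d⁻¹ or with vehicle. After 6 h food withdrawal and tribromoethanol anaesthesia, insulin (2 IU kg⁻¹) or PBS went into the portal vein. Adipose tissue was taken 3 min later, lysed and immunoblotted for IRβ pTyr1162/1163, AKT pSer473 and total proteins. Signals were quantified by densitometry.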

Mus musculus [6] = test: Attenuation of fatty infiltration of liver in ob/ob mouse at 40 mg/kg/day, po; format: functional, organism-based
How it was run: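 Male ob/ob mice given daily oral gavage for 6 weeks starting at 8 weeks of age. Liver sections stained with haematoxylin and eosin; n = 6 per group.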

Mus musculus [7] = test: Decrease in Scd1 expression in liver of ob/ob mouse at 40 mg/kg/day, po; format: functional, organism-based
How it was run: (§2)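 Liver from male ob/ob mice gavaged daily for 6 weeks from 8 weeks of age, n = 6 per group. mRNA measured by SYBR Green real-time PCR: 95 °C 4 min, then 50 cycles of 95 °C 15 s, 58 °C 30 s, 72 °C 30 s. Normalized to 18s rRNA.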

Mus musculus [8] = test: Decrease in Fasn expression in liver of ob/ob mouse at 40 mg/kg/day, po; format: functional, organism-based; how it was run: as §2
Mus musculus [9] = test: Inhibition of JNK1 activity in ob/ob mouse liver at 40 mg/kg/day, po relative to control; format: functional, organism-based
How it was run: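 Liver lysates (500–1,000 μg protein) from ob/ob mice gavaged at 40 mg kg⁻¹ d⁻¹ were immunoprecipitated with JNK1 antibody. The beads were incubated with 10 μCi ³²P-γATP, 10 μM ATP and 5 μg c-jun fusion protein in Hepes pH 7.4/MgCl₂ buffer at 30 °C for 20 min. The reaction was stopped with Laemmli buffer and quantified.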

Mus musculus [10] = test: Decrease in insulin level in ob/ob mouse plasma at 40 mg/kg/day, po after 6 weeks relative to control; format: functional, organism-based
How it was run: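 Male ob/ob mice given oral gavage daily for 6 weeks from 8 weeks old, n = 6 per group. Blood taken after 6 h fast before and after treatment; fed glucose taken at week 2. Glucose by meter on 3 μl whole blood, insulin by ultrasensitive ELISA, cholesterol, FFA and glycerol by colorimetric microplate assays.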

Mus musculus [11] = test: Suppression of clamp hepatic glucose production in ob/ob mouse at 40 mg/kg/day, po after 4 weeks by hyperinsulinemic-euglycaemic clamp studies; format: functional, organism-based
How it was run: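 Clamps were run in ob/ob mice after 4 weeks of oral gavage at 40 mg kg⁻¹ d⁻¹ (vehicle n = 7, treated n = 9), with jugular catheters placed 4 days earlier. Insulin was infused at 12.5 mU kg⁻¹ min⁻¹, 25% glucose at variable rates held basal glycaemia, and ³H-glucose ran at 0.1 μCi min⁻¹. Clamp hepatic glucose production = whole-body uptake minus glucose infusion rate.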

Mus musculus [12] = test: Increase in glucose uptake in gastrocnemius muscle in ob/ob mouse at 40 mg/kg/day, po after 4 weeks by hyperinsulinemic-euglycaemic clamp studies relative to control; format: functional, organism-based
How it was run: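 Ob/ob mice after 4 weeks of treatment, jugular catheterized 4 days earlier. Clamp with insulin at 12.5 mU kg⁻¹ min⁻¹, variable 25% glucose to hold basal glucose, and ³H-glucose at 0.1 μCi min⁻¹ with 2-¹⁴C-DG. Tissue uptake computed from the fitted plasma 2-¹⁴C-DG curve and tissue 2-¹⁴C-DG-6-phosphate content. n = 7 and 9.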

Mus musculus [13] = test: Effect on glucose level in 5-week old apoE-/- C57BL/6J mouse fed on western diet and administered with 15 mg/kg/day, po drug at 12 week in 12-18 week late intervention study; format: functional; how it was run: as §1
Mus musculus [14] = test: Effect on triglyceride level in 5-week old apoE-/- C57BL/6J mouse fed on western diet and administered with 15 mg/kg/day, po drug at 12 week in 12-18 week late intervention study; format: functional; how it was run: as §1
[15] = Reduction in total cholesterol ester content in mouse aP2-/-R macrophage cells (re-expression of aP2) at 25 uM relative to control; format: functional, cell-based
THP-1 = test: Increase in ABCA1 protein level in human THP1 cells at 25 uM relative to control; format: functional, cell-based
Macrophage [16] = test: Increase in cholesterol efflux in mouse aP2+/+ macrophage cells at 25 uM relative to control; format: functional, cell-based
How it was run: (§3)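 Macrophages loaded 24 h in RPMI with 5% LPDS, 1 μCi ml⁻¹ ³H-cholesterol and 50 μg ml⁻¹ acLDL, ± 25 μM inhibitor. Equilibrated 24 h in 0.2% fatty-acid-free BSA ± inhibitor, then 4 h ± APOA1 20 μg ml⁻¹. Efflux = medium ³H as % of total, per mg protein; mouse lines normalized to untreated aP2+/+.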

Macrophage [17] = test: Increase in cholesterol efflux in mouse aP2-/- macrophage cells at 25 uM relative to control; format: functional, cell-based; how it was run: as §3
Mus musculus [18] = test: Decrease in Mcp1 expression in ob/ob mouse adipose tissue at 40 mg/kg/day, po; format: functional, organism-based
Mus musculus [19] = test: Decrease in TNF expression in ob/ob mouse adipose tissue at 40 mg/kg/day, po; format: functional, organism-based
Adipocyte = test: Decrease in fatty acid uptake in FABP-deficient mouse adipocytes reconstituted with exogenous aP2 after 24 hrs; format: functional, cell-based
How it was run: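 Immortalized mouse pre-adipocytes differentiated with dexamethasone, IBMX, rosiglitazone and insulin, then insulin alone. Cells incubated 24 h in DMEM with 2% FBS plus inhibitor, then moved to DMEM with 2% BSA and given ³H-stearate at 37 °C for 30 min. Lysate counted by scintillation; values normalized to protein and expressed as % of untreated.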

CCc1c(-c2ccccc2)c(-c2ccccc2)nn1-c1ccccc1-c1cccc(OCC(=O)O)c1
Activity (Mus musculus [1]): 51% | Activity (Mus musculus [2]): 30.3 g | Activity (Mus musculus [3]): 133.2 mg/dL | Activity (Mus musculus [4]): 1465.3 mg/dL | Activity (Mus musculus [5]): Active | Activity (Mus musculus [6]): Active | Activity (Mus musculus [7]): Active | Activity (Mus musculus [8]): Active | Activity (Mus musculus [9]): Active | Activity (Mus musculus [10]): Active | Activity (Mus musculus [11]): Active | Activity (Mus musculus [12]): Active | Activity (Mus musculus [13]): 147.2 mg/dL | Activity (Mus musculus [14]): 410.7 mg/dL | Activity [15]: Active | Activity (THP-1): Active | Activity (Macrophage [16]): Active | Activity (Macrophage [17]): inactive | Activity (Mus musculus [18]): Active | Activity (Mus musculus [19]): Active | Activity (Adipocyte): Active
